Assays:
MDA-MB-231 = experiment: Antiproliferative activity against human MDA-MB-231 cells at 1 uM after 48 to 72 hrs by MTT assay relative to control; assay type: functional
Summary of the method: (§1)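 Single-concentration screen in the MTT proliferation assay: log-phase cells seeded and allowed to adhere, exposed to compound at 1 µM for 48 h or 72 h, MTT added for 2-3 h, formazan dissolved in DMSO; percent inhibition versus control.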

Raji [1] = experiment: Antiproliferative activity against human Raji cells at 1 uM after 48 to 72 hrs by MTT assay relative to control; assay type: functional; summary of the method: as §1
MCF7 [2] = experiment: Antiproliferative activity against human MCF7 cells after 48 to 72 hrs by MTT assay; assay type: functional, cell-based
Summary of the method: (§2)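 Cells in log phase seeded and allowed to adhere, then exposed to graded compound concentrations for 48 h or 72 h; MTT added for a further 2-3 h, formazan dissolved in DMSO. IC50 taken from dose-response curves; mean ± SD of at least three independent experiments.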

Raji [3] = experiment: Antiproliferative activity against human Raji cells after 48 to 72 hrs by MTT assay; assay type: functional, cell-based; summary of the method: as §2
[4] = Resistance index, ratio of IC50 for human A549/TR cells to IC50 for human A549 cells; assay type: functional
A2780/Taxol = experiment: Antiproliferative activity against human A2780T cells after 48 to 72 hrs by MTT assay; assay type: functional, cell-based; summary of the method: as §2
NCI/ADR-RES [5] = experiment: Antiproliferative activity against human MCF7/ADR cells after 48 to 72 hrs by MTT assay; assay type: functional, cell-based; summary of the method: as §2
[6] = Selectivity ratio of IC50 for HUVEC to IC50 for human A2780S cells; assay type: toxicity; conditions: HUVEC versus A2780S cells
MCF7 [7] = experiment: Cell cycle arrest in human MCF7 cells assessed as accumulation at G0/G1 phase at 10 uM after 18 hrs by propidium iodide staining based flow cytometry (reference value: 45.22%); assay type: functional
MCF7 [8] = experiment: Cell cycle arrest in human MCF7 cells assessed as accumulation at G2/M phase at 10 uM after 18 hrs by propidium iodide staining based flow cytometry (reference value: 9.98%); assay type: functional
MCF7 [9] = experiment: Cell cycle arrest in human MCF7 cells assessed as accumulation at S phase at 30 uM after 18 hrs by propidium iodide staining based flow cytometry (reference value: 44.80%); assay type: functional
MCF7 [10] = experiment: Cell cycle arrest in human MCF7 cells assessed as accumulation at G2/M phase at 30 uM after 18 hrs by propidium iodide staining based flow cytometry (reference value: 9.98%); assay type: functional
MCF7 [11] = experiment: Cell cycle arrest in human MCF7 cells assessed as accumulation at S phase at 100 uM after 18 hrs by propidium iodide staining based flow cytometry (reference value: 44.80%); assay type: functional
MCF7 [12] = experiment: Cell cycle arrest in human MCF7 cells assessed as accumulation at G2/M phase at 100 uM after 18 hrs by propidium iodide staining based flow cytometry (reference value: 9.98%); assay type: functional
MCF7 [13] = experiment: Cell cycle arrest in human MCF7 cells assessed as accumulation at G2/M phase after 18 hrs by propidium iodide staining based flow cytometry; assay type: functional
MCF7 [14] = experiment: Induction of apoptosis in human MCF7 cells assessed as viable cells at 3 uM after 48 hrs by annexin V-FITC/PI dual staining based flow cytometry (reference value: 77.8%); assay type: functional; conditions: MCF7, 48 h, read-out: Activity
MCF7 [15] = experiment: Induction of apoptosis in human MCF7 cells assessed as early apoptotic cells at 3 uM after 48 hrs by annexin V-FITC/PI dual staining based flow cytometry (reference value: 11%); assay type: functional
MCF7 [16] = experiment: Induction of apoptosis in human MCF7 cells assessed as late apoptotic cells at 3 uM after 48 hrs by annexin V-FITC/PI dual staining based flow cytometry (reference value: 11.1%); assay type: functional
MCF7 [17] = experiment: Induction of apoptosis in human MCF7 cells assessed as necrotic cells at 3 uM after 48 hrs by annexin V-FITC/PI dual staining based flow cytometry (reference value: 0.16%); assay type: functional
MCF7 [18] = experiment: Induction of apoptosis in human MCF7 cells assessed as viable cells at 10 uM after 48 hrs by annexin V-FITC/PI dual staining based flow cytometry (reference value: 77.8%); assay type: functional; conditions: MCF7, 48 h, read-out: Activity
MCF7 [19] = experiment: Induction of apoptosis in human MCF7 cells assessed as early apoptotic cells at 10 uM after 48 hrs by annexin V-FITC/PI dual staining based flow cytometry (reference value: 11%); assay type: functional
MCF7 [20] = experiment: Induction of apoptosis in human MCF7 cells assessed as late apoptotic cells at 10 uM after 48 hrs by annexin V-FITC/PI dual staining based flow cytometry (reference value: 11.1%); assay type: functional
MCF7 [21] = experiment: Induction of apoptosis in human MCF7 cells assessed as viable cells at 30 uM after 48 hrs by annexin V-FITC/PI dual staining based flow cytometry (reference value: 77.8%); assay type: functional; conditions: MCF7, 48 h, read-out: Activity
MCF7 [22] = experiment: Induction of apoptosis in human MCF7 cells assessed as early apoptotic cells at 30 uM after 48 hrs by annexin V-FITC/PI dual staining based flow cytometry (reference value: 11%); assay type: functional
MCF7 [23] = experiment: Induction of apoptosis in human MCF7 cells assessed as late apoptotic cells at 30 uM after 48 hrs by annexin V-FITC/PI dual staining based flow cytometry (reference value: 11.1%); assay type: functional
MCF7 [24] = experiment: Induction of apoptosis in human MCF7 cells assessed as necrotic cells at 30 uM after 48 hrs by annexin V-FITC/PI dual staining based flow cytometry (reference value: 0.16%); assay type: functional
NCI/ADR-RES [25] = experiment: Induction of apoptosis in human MCF7/ADR cells assessed as viable cells at 3 uM after 48 hrs by annexin V-FITC/PI dual staining based flow cytometry (reference value: 89.8%); assay type: functional; conditions: read-out: Activity
NCI/ADR-RES [26] = experiment: Induction of apoptosis in human MCF7/ADR cells assessed as early apoptotic cells at 3 uM after 48 hrs by annexin V-FITC/PI dual staining based flow cytometry (reference value: 2.72%); assay type: functional
NCI/ADR-RES [27] = experiment: Induction of apoptosis in human MCF7/ADR cells assessed as necrotic cells at 10 uM after 48 hrs by annexin V-FITC/PI dual staining based flow cytometry (reference value: 2.43%); assay type: functional
NCI/ADR-RES [28] = experiment: Induction of apoptosis in human MCF7/ADR cells assessed as viable cells at 30 uM after 48 hrs by annexin V-FITC/PI dual staining based flow cytometry (reference value: 89.8%); assay type: functional; conditions: read-out: Activity
NCI/ADR-RES [29] = experiment: Induction of apoptosis in human MCF7/ADR cells assessed as late apoptotic cells at 30 uM after 48 hrs by annexin V-FITC/PI dual staining based flow cytometry (reference value: 5.02%); assay type: functional
MCF7 [30] = experiment: Induction of apoptosis in human MCF7 cells assessed as late apoptotic cells after 48 hrs by annexin V-FITC/PI dual staining based flow cytometry; assay type: functional, cell-based
Mus musculus [31] = experiment: Toxicity in athymic nude Balb/C mouse xenografted with human H460 cells assessed as effect on feeding behaviour at 100 mg/kg, po administered 3 times per week measured every 2 days; assay type: organism-based; conditions: in vivo, 48 h
Summary of the method: (§3)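 Nude mice, 5-to-6-week-old females, given 5 × 10^6 H460 cells sc in right flank in HBSS; at 100 mm3 tumour volume randomized, 6 per group. Vehicle; oral 100 mg/kg three times weekly; or ip 30 mg/kg once weekly. Toxicity signs and mortality observed daily; body weight measured every 2 days.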

Mus musculus [32] = experiment: Toxicity in athymic nude Balb/C mouse xenografted with human H460 cells assessed as effect on abnormal behaviour at 100 mg/kg, po administered 3 times per week measured every 2 days; assay type: organism-based; conditions: in vivo, 48 h; summary of the method: as §3

N#Cc1ccc(COc2cccc(/C=N/NC(=O)c3cc4c(cn3)[nH]c3ccccc34)c2)cc1
inhibition at 1 µM (MDA-MB-231): 29.6% | inhibition at 1 µM (Raji [1]): 42.7% | IC50 (MCF7 [2]): 930 to 1020 nM | IC50 (Raji [3]): 1060 to 1200 nM | Ratio IC50 [4]: 2.28 | IC50 (A2780/Taxol): 3990 nM | IC50 (NCI/ADR-RES [5]): 982 nM | selectivity ratio [6]: 29.3 | Activity (MCF7 [7]): 36.05% | Activity (MCF7 [8]): 7.57% | Activity (MCF7 [9]): 55.32% | Activity (MCF7 [10]): 6.06% | Activity (MCF7 [11]): 53.88% | Activity (MCF7 [12]): 4.29% | Activity (MCF7 [13]): Dose-dependent effect | viability at 3 µM (MCF7 [14]): 66.8% | Activity (MCF7 [15]): 15.3% | Activity (MCF7 [16]): 17.6% | Activity (MCF7 [17]): 0.26% | viability at 10 µM (MCF7 [18]): 66.6% | Activity (MCF7 [19]): 13.1% | Activity (MCF7 [20]): 20.1% | viability at 30 µM (MCF7 [21]): 50.9% | Activity (MCF7 [22]): 19.4% | Activity (MCF7 [23]): 28.8% | Activity (MCF7 [24]): 0.93% | viability at 3 µM (NCI/ADR-RES [25]): 84.3% | Activity (NCI/ADR-RES [26]): 2.44% | Activity (NCI/ADR-RES [27]): 6.4% | viability at 30 µM (NCI/ADR-RES [28]): 64.8% | Activity (NCI/ADR-RES [29]): 21.9% | Activity (MCF7 [30]): Dose-dependent effect | Activity (Mus musculus [31]): Non-Toxic | Activity (Mus musculus [32]): Non-Toxic
